Bioassay records (PubChem)
SENP6 inh: blocks the human protease SENP6. inhibition, % at 10 µM. Recombinant SENP6 catalytic domain, aminoluciferin luminescence. Q9GZR1. actives 1.8% (n = 330,000);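 active = inhibition above about 50% at the single tested dose, limit read from the data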;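 also: plate controls were DMSO wells with enzyme for no effect and DMSO wells lacking enzyme for full effect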
HSP90 inh: inhibitors of HSP90 luciferase refolding in rabbit reticulocyte lysate | inhibition, % at 5.6 µM | AID 1789 | actives 0.91% (n = 290,000) | luciferase refolding luminescence, 3 h;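 active = inhibition above the screen-wide mean plus 3 SD, computed separately per campaign, cut at about 16% in these data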;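 also: 0% = DMSO wells and 100% = 60 µM geldanamycin wells; inhibitors lower the luminescence because luciferase stays unfolded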
SENP7 inh: blocks the human protease SENP7 | AID 434973 | recombinant SENP7, Z-RLRGG-aminoluciferin luminescence, 40 min | actives 1.5% (n = 330,000) | Q9BQF6 | inhibition, % at 5 µM;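 active = inhibition above about 50% at the single test dose, limit read from the data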;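 also: plate controls were DMSO with enzyme for no effect and no enzyme buffer wells for full effect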
Target sequence (Q9BQF6 706-1050 limits assumed): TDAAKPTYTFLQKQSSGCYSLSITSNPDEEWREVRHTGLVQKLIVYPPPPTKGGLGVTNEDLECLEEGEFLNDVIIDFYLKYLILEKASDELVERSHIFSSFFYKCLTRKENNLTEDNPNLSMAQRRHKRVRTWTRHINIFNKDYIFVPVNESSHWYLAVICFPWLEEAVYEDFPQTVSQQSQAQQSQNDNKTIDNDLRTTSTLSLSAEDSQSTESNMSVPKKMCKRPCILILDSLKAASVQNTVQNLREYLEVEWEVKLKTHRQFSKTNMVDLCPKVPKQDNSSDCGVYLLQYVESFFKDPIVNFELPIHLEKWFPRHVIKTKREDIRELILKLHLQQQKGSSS
SENP8 block-1: inhibitors of human SENP8 protease. recombinant SENP8, Nedd8 substrate fluorescence. AID 602440. actives 0.64% (n = 360,000). inhibition, % at 20 µM. Q96LD8; in the data active = inhibition mostly above about 40%, no sharp cut-off; inactive = mostly below about 27%
Target sequence (Q96LD8 whole entry, looked up): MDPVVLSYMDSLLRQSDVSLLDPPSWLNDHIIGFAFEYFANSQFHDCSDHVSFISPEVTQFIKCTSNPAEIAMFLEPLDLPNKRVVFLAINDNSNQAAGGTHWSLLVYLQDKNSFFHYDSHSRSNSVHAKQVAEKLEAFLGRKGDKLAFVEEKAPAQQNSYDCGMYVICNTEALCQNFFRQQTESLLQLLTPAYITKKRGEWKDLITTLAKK
SENP8 block-2: inhibitors of human SENP8 protease | purified SENP8, Z-RLRGG-aminoluciferin cleavage, luminescence | actives 1.2% (n = 330,000) | Q96LD8 | inhibition, % at 10 µM; in the data active = inhibition above about 50%
SENP1 FRET inh: SENP1 (human) catalytic domain inhibition. Q9P0U3. recombinant SENP1 catalytic domain, CyPet-SUMO1-YPet FRET cleavage. inhibition, % at 10 µM. actives 0.21% (n = 360,000). AID 624204;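 active = inhibition at least 30% at 10 µM, raw YFP signal under a set limit, fluorescence ratio 0.5 to 1.5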;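 also: 0% = enzyme with DMSO and 100% = no enzyme wells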
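Material: hSENP1 catalytic domain, recombinant; medium: Tris pH 8 with BME, BSA, NP40 and catalase; compound: single concentration of 10 µM compound, 0.5% DMSO final; technique: FRET read of cyan and yellow fluorescence; timing: 50 min enzyme reaction, room temperature, light-protected; reagent: SFCypet-SUMO1-SFYpet substrate at 25 nM; control set: no-enzyme low, enzyme-DMSO high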
SENP1 inh conf: SENP1 (human) inhibition, single concentration confirmation. recombinant SENP1, CyPet-SUMO1-YPet FRET cleavage. actives 34% (n = 520). AID 651678. shares compounds with SENP1 FRET inh. inhibition, % at 10 µM; in the data active = inhibition mostly above about 35%, no sharp cut-off; inactive = mostly below about 32%;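 also: 0% = enzyme with DMSO and 100% = no enzyme control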
SENP1 kinetic: confirmation of human SENP1 SUMO protease inhibitors, kinetic; shares compounds with SENP1 FRET inh; recombinant SENP1, CyPet-SUMO1-YPet FRET kinetic cleavage; inhibition, % at 10 µM; actives 26% (n = 520); AID 651690; in the data active = inhibition mostly above about 32%, no sharp cut-off; inactive = mostly below about 29%;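 also: 0% = DMSO with enzyme and 100% = no enzyme substrate only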
* = called active by the depositor. In the library only some 2.9% were active in any assay of this set; here they are far more common.

For COc1ccc2c(c1)CCc1c(C(=O)NCCN3CCOCC3)noc1-2 the results were SENP6 inh 6, HSP90 inh 4, SENP7 inh 0, SENP8 block-1 -7, SENP8 block-2 5 and SENP1 FRET inh 1.
For Cc1c(C#N)c(O)[nH]c(=O)c1N=Nc1ccc(Br)cc1C(=O)O the results were HSP90 inh 0, SENP8 block-1 46*, SENP1 FRET inh 38*, SENP1 inh conf 57* and SENP1 kinetic 34*.
`COc1ccc(O)c(C(=O)c2cc(C#N)c(=O)n(CC3CCCO3)c2)c1` (stereo not drawn) gave SENP6 inh -4, HSP90 inh -1, SENP7 inh 0, SENP8 block-1 -16, SENP8 block-2 3, SENP1 FRET inh 39*, SENP1 inh conf 30 and SENP1 kinetic 36*.
`Nc1ccc(-c2nnc(-c3ccc(N)cc3)o2)cc1` gave SENP6 inh 1, HSP90 inh -3, SENP7 inh 7, SENP8 block-1 -302, SENP8 block-2 -11 and SENP1 FRET inh -19.
COc1ccc(/C=C2\N=C3CCCCCN3C2=O)cc1OC was read as SENP6 inh 3, HSP90 inh -3, SENP7 inh -7, SENP8 block-1 7, SENP8 block-2 -3 and SENP1 FRET inh -11.
For COc1ccc(OC)c(CCNC(=O)c2ccc3c(=O)[nH]c4c(C(=O)NC(C)C)sc(=S)n4c3c2)c1 the results were SENP6 inh 5, HSP90 inh -4, SENP7 inh 3, SENP8 block-1 22, SENP8 block-2 6, SENP1 FRET inh 50*, SENP1 inh conf 41* and SENP1 kinetic 40*.
For Cn1c(=O)c(=O)n(C)c2cc(S(=O)(=O)CCC(=O)Nc3ccccc3C(F)(F)F)ccc21 the results were SENP8 block-1 -28 and SENP1 FRET inh 4.
CC(NCCC1(Cc2ccccc2Cl)CCOC(C)(C)C1)c1cccs1 (stereo not drawn) was read as SENP6 inh -1, HSP90 inh 14, SENP7 inh -11, SENP8 block-1 19, SENP8 block-2 5 and SENP1 FRET inh 1.
Screening CCc1nc2ccc(C(=O)NCCc3ccccn3)cn2c1N(C)CCC(C)C returned SENP8 block-1 4 and SENP1 FRET inh -2.
COc1cc(/C=C2\SC(=S)N(CC(=O)O)C2=O)ccc1OC(=O)c1ccco1 was read as SENP6 inh 3, HSP90 inh -1, SENP7 inh 1, SENP8 block-1 24, SENP8 block-2 -14, SENP1 FRET inh 39*, SENP1 inh conf 83* and SENP1 kinetic 63*.
COc1cc(NC(=O)Cn2cnc(C(=O)Nc3ccc(C)c(C)c3)n2)cc(OC)c1OC was read as SENP7 inh 7, SENP8 block-1 6 and SENP1 FRET inh 0.
For O=C(c1ccc2c3n(nc2c1)-c1ccc(Cl)cc1CO3)N1CCOCC1 the results were SENP6 inh 12, SENP7 inh -9, SENP8 block-1 -23, SENP8 block-2 4 and SENP1 FRET inh 0.
For CC(NC(=O)CNC(=O)c1ccccc1Br)c1cccs1 (stereo not drawn) the results were SENP6 inh 1, SENP7 inh -4, SENP8 block-1 3, SENP8 block-2 -1 and SENP1 FRET inh 1.
`Cn1c(=O)oc2cc(S(=O)(=O)N3CCN(c4ccc(F)cc4)CC3)ccc21` gave SENP6 inh -1, HSP90 inh -1, SENP7 inh -9, SENP8 block-1 14, SENP8 block-2 -10, SENP1 FRET inh 37*, SENP1 inh conf 6 and SENP1 kinetic 3.
`Cc1cccc(NC(=O)c2ccc(NCCc3ccccc3)c([N+](=O)[O-])c2)c1` gave SENP6 inh -7, HSP90 inh 0, SENP7 inh -2, SENP8 block-1 17, SENP8 block-2 16, SENP1 FRET inh 86*, SENP1 inh conf 15 and SENP1 kinetic 8.
Screening COC(=O)c1ccc(C)c(NC(=O)CCCN2C(=O)CN(C)C2=O)c1 returned SENP6 inh -20, SENP7 inh -12, SENP8 block-1 -1, SENP8 block-2 -11 and SENP1 FRET inh 1.
`O=C(CCN1C(=O)/C(=C\C=C\c2ccccc2)SC1=S)Nc1ccccc1C(=O)O` gave SENP6 inh -1, HSP90 inh 0, SENP7 inh 3, SENP8 block-1 -2, SENP8 block-2 9 and SENP1 FRET inh -9.
For Cc1ccc([C@H]2C[C@H](n3cc(C4CC4)nn3)[C@@H](O)CN2C(=O)c2cccs2)cc1 the results were SENP8 block-1 12 and SENP1 FRET inh 1.
For Cn1c(=O)c2[nH]c(-c3ccccc3)c(O)c2n(C)c1=O the results were SENP6 inh -9, HSP90 inh 5, SENP7 inh 3, SENP8 block-1 -100, SENP8 block-2 -9, SENP1 FRET inh 60*, SENP1 inh conf 56* and SENP1 kinetic 54*.
Nc1ccc2c(c1)C(=O)N(CC1CCCO1)C2=O (stereo not drawn) was read as SENP6 inh -3, HSP90 inh 1, SENP7 inh -19, SENP8 block-1 -22, SENP8 block-2 -4, SENP1 FRET inh 62*, SENP1 inh conf 65* and SENP1 kinetic 48*.
For CCN(CC(=O)Nc1ccccc1C(F)(F)F)C(=O)c1ccccc1OCc1ccc(F)cc1 the results were SENP8 block-1 6 and SENP1 FRET inh -3.
COc1ccc(OCc2cc(C(=O)NC(C)c3csc(C)n3)no2)c(Cl)c1 (stereo not drawn) was read as SENP6 inh 1, HSP90 inh -3, SENP7 inh 7, SENP8 block-1 2, SENP8 block-2 1 and SENP1 FRET inh 1.
Screening CNc1ccc(/C=C(\C#N)c2ccccn2)cc1[N+](=O)[O-] returned SENP6 inh -29, HSP90 inh 3, SENP7 inh 15, SENP8 block-1 35, SENP8 block-2 0, SENP1 FRET inh 46*, SENP1 inh conf 31 and SENP1 kinetic 23.
CCOC(=O)c1sc(N=NC2=C(O)CC(C)(C)CC2=O)c(C(=O)OCC)c1C was read as SENP6 inh -45, HSP90 inh 0, SENP7 inh -4, SENP8 block-1 30, SENP8 block-2 -9, SENP1 FRET inh 56*, SENP1 inh conf 30 and SENP1 kinetic 20.
COc1ccc(C2C(C(C)=O)=C(C)N=c3s/c(=C\c4ccco4)c(=O)n32)c(OC)c1 (stereo not drawn) was read as SENP6 inh -1, HSP90 inh 2, SENP7 inh -7, SENP8 block-1 16, SENP8 block-2 -7, SENP1 FRET inh 37*, SENP1 inh conf 41* and SENP1 kinetic 32*.
`O=C(c1ccc([N+](=O)[O-])s1)N1CCc2ccccc21` gave SENP6 inh -4, HSP90 inh -2, SENP7 inh 4, SENP8 block-1 24, SENP8 block-2 -13, SENP1 FRET inh 55*, SENP1 inh conf 11 and SENP1 kinetic 11.
